Measurements pooled from the literature.
Target: Eukaryotic translation initiation factor 2-alpha kinase 1 (EIF2AK1, Homo sapiens, UniProt Q9BQI3)

| Structure (SMILES) | effect on | method | concentration | remaining binding [%] |
| --- | --- | --- | --- | --- |
| C[C@H](c1ccc(F)cc1)N(Cc1cccc(C(=O)O)c1)C(=O)c1cnc2ccccc2c1 | cell-free assay | competition with immobilised ligand | 1 µM | 84 |
| C=CC(=O)N1CCC(C(=O)NCC(=O)N2CCN(c3nc(-c4cnc(N)nc4C(F)F)nc(N4CCOCC4)n3)CC2)CC1 | binding | competition with immobilised ligand | 1 µM | 94 |
| O=C(NCc1ncc(C(F)(F)F)cc1Cl)c1ccc2c(c1)C1(CCS(=O)(=O)CC1)[C@@H](C1CC1)N2S(=O)(=O)c1ccc(F)cc1 | cell-free assay | competition with immobilised ligand | 1 µM | 94 |
| C[C@H]1CCN(c2nccc(-c3cnn4ncccc34)n2)C1 | binding |  | 1 µM | 73 |
| Cc1cnc(Nc2ccc(C(=O)N3CCC(N4CCCC4)CC3)cc2)nc1-c1cc2ccccc2s1 | binding | competition with immobilised ligand | 1 µM | 100 |
| Cc1cnn2ncc(-c3ccnc(N(C)C)n3)c2c1 | binding |  | 1 µM | 84 |
| Cc1nc(N2CC[C@@H](O)C2)ncc1-c1cc(C(F)(F)F)cc2[nH]ncc12 | binding | competition with immobilised ligand | 1 µM | 98 |
| O=C(NCCCN1CCOCC1)c1ccc(Nc2ncc(Cl)c(-c3ccc(Cl)s3)n2)cc1 | binding | competition with immobilised ligand | 1 µM | 97 |
| CCN1CCN(Cc2ccc(C(=O)Nc3ccc(C)c(Oc4ccc5c(c4)CC(=O)N5)c3)cc2C(F)(F)F)CC1 | binding | competition with immobilised ligand | 1 µM | 100 |
| CN1CCN(c2cnc3c(C4CCN(C(=O)c5ccc(OC(F)(F)F)cc5N)CC4)ncnc3c2)CC1 | cell-free assay | competition with immobilised ligand | 1 µM | 100 |
| COc1ccnn2ncc(-c3ccnc(N(C)C)n3)c12 | binding |  | 1 µM | 95 |
| O=C(NCC1CCOCC1)c1n[nH]cc1NC(=O)c1c(F)cccc1F | binding | competition with immobilised ligand | 1 µM | 87 |
| O=C(c1ccc(Nc2nccc(-c3cc4ccccc4s3)n2)cc1)N1CCC(N2CCCC2)CC1 | binding | competition with immobilised ligand | 1 µM | 100 |
| Nc1ncc2c(n1)-c1c([nH]c3ccc(C#CC4CC4)cc13)CCCC2 | binding | competition with immobilised ligand | 1 µM | 80 |
| F[C@@H]1CCN(c2nccc(-c3cnn4ncccc34)n2)C1 | binding |  | 1 µM | 100 |
| COc1cnc(Nc2cccc(S(N)(=O)=O)c2)nc1N1CCN(c2ccccc2)C(=O)C1 | binding | competition with immobilised ligand | 1 µM | 89 |
| CS(=O)(=O)N1CCCC(NC(=O)[C@H](CCC2CCCCC2)NC(=O)c2ccc(CNC(=O)c3cnc4ccccn34)cc2)C1 (stereo partly shown) | cell-free assay | competition with immobilised ligand | 0.1 µM | 91 |
| CC1CCCN1c1nccc(-c2cnn3ncccc23)n1 (stereo not shown) | binding |  | 1 µM | 100 |
| Nc1cnc(N2CCc3cc(S(=O)(=O)Nc4c(F)cc(Cl)cc4F)cc(N4CCCC4=O)c32)nc1 | cell-free assay | competition with immobilised ligand | 1 µM | 94 |
| CN(C)c1ncc(F)c(-c2cnn3ncccc23)n1 | binding |  | 1 µM | 100 |
| Cc1nc(C2CCN(C(=O)c3ccc(OC(F)(F)F)cc3N)CC2)c2ncc(N3CCN(C)CC3)cc2n1 | cell-free assay | competition with immobilised ligand | 1 µM | 85 |
| c1cnn2ncc(-c3ccnc(N4CCC45COC5)n3)c2c1 | binding |  | 1 µM | 49 |
